# Compound activity as filed in PubChem.
# In the library only some 3.5% were active in any assay of this set; here they are far more common.
# RGS4 block = inhibitors of human RGS4; P49798; B-score at 10 µM; hit rate 0.45% among 310,000; HEK293 M3R/RGS4 inducible, Fluo-4 calcium flux; stronger effect = higher value; triggered by carbachol at its EC20;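 active = B-score, a plate-corrected calcium signal, over three deviations above library mean, with baseline fluorescence within five deviations of library mean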;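 also: RGS4 expression induced by doxycycline in cells with stable M3 receptor; B-score is computed from the integrated fluorescence ratio over baseline after carbachol; higher B-score means a larger calcium signal and so more RGS4 inhibition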
# Target sequence (P49798 whole entry, looked up): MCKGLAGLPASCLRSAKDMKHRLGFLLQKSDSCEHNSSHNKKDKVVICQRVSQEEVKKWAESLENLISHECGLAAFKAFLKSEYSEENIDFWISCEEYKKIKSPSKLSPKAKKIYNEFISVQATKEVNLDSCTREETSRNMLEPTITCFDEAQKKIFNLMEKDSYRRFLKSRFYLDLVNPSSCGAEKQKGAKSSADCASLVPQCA
# MrgX1 ag = agonists of human MrgX1 receptor; Q96LB2; MrgX1-HEK293 cells, Fluo-4 calcium fluorescence, agonist mode; stronger effect = higher value; B-score at 10 µM; hit rate 0.44% among 310,000; AID 588627;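 active = calcium response B-score plate-corrected fluorescence ratio at least 3 library SD, with starting fluorescence B-score inside 5 SD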
# Target sequence (Q96LB2 whole entry, looked up): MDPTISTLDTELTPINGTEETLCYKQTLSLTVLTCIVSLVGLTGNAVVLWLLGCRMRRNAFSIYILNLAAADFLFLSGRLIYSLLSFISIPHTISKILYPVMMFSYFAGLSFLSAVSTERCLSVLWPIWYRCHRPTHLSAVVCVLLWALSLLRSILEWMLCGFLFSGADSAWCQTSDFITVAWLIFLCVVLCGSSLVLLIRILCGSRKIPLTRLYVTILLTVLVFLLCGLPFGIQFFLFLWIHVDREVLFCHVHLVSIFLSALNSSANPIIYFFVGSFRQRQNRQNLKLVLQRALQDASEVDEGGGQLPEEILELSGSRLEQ
#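 Assay system: stable human MrgX1 HEK293 cell line. Quantity: 15,000 cells per well. Schedule: cells plated overnight, dye loaded 0.5 h 37 °C, 0.5 h room temperature. Detection: Fluo-4 NW calcium-flux fluorescence, kinetic read. Read-out basis: peak-minus-minimum fluorescence over baseline, converted to B scores. Control set: positive and negative control wells on each plate.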
# MrgX1 allo act = human MrgX1 positive allosteric modulation, primary screen. MrgX1-HEK293, Fluo-4 calcium flux, FDSS; stronger effect = higher value. B-score at 10 µM. AID 588675. hit rate 0.63% among 310,000;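 active = plate-corrected calcium response at least 3 library SD above typical, normal starting fluorescence, not activating the receptor alone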;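 also: compound read alongside a low EC10 to EC30 dose of BAM8-22 agonist; peak minus trough fluorescence over baseline measured at the second addition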
# RGS4 pot = potentiators or activators of RGS4; HEK293 M3R/inducible RGS4, carbachol calcium flux Fluo4; stronger effect = lower value; B-score at 10 µM; hit rate 0.92% among 310,000; AID 463111;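 active = B-score of the integrated calcium signal more than 4 SD below the library mean, with starting fluorescence not abnormally high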;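 also: negative B-score means reduced calcium response which marks RGS4 activation or potentiation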
#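 Material: M3R-expressing HEK293 line, RGS4 induced by doxycycline | Schedule: Overnight RGS4 induction, 30 min dye load 37 °C, 20 min compound RT | Measured by: Fluo4 fluorescence kinetic imaging of calcium | Read-out: Integrated calcium ratio converted to B score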
# MrgX1 antagonist = antagonists of human MrgX1 receptor; Q96LB2; MRGX1-HEK293 calcium flux, Fluo-4, BAM8-22 antagonism; stronger effect = lower value; B-score at 10 µM; hit rate 1.3% among 310,000;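 active = calcium-response B-score plate-corrected more than 3 library SD below zero, starting fluorescence within 5 deviations, no agonist response on first addition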;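 also: peak minus trough fluorescence over baseline after final BAM8-22 challenge near maximal dose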
# * hit, by the source's call; i = inactive; · = no result given.
SMILES,RGS4 block,MrgX1 ag,MrgX1 allo act,RGS4 pot,MrgX1 antagonist
COc1ccc(-c2noc(CCC(=O)N3CCN(c4cc(C)ccc4C)CC3)n2)cc1,i,i,i,-7*,i
CC(=O)OCCn1c2nc(=O)[nH]c(=O)c-2nc2cc(C)c(C)cc21,i,i,i,-7.65*,i
COc1ccc(N/C(C)=C/C(=O)c2ccccc2)cc1,i,i,i,i,i
COc1ccc(/C=C(\C#N)C(=O)c2c(C)[nH]c3ccccc23)cc1OC,i,31.9*,i,i,i
Cc1c(CCC(=O)N2CCC(C(=O)O)(c3ccccc3)CC2)c(=O)oc2cc3oc4c(c3cc12)CCCC4,i,i,i,i,-6.24*
CC1CCC(C(C)C)C(OP(=O)(c2ccc(N(C)C)cc2)C(O)c2cccnc2)C1 (configuration not stated),i,i,i,i,-8.7*
CCCc1cc(C(=O)N2CCC(n3nccc3NC(=O)c3ccc(OC)cc3)CC2)no1,i,i,i,i,i
COc1ccc(C(C(=O)NC2CCCC2)N(C(=O)c2ccco2)c2cc3c(cc2C(C)=O)OCO3)cc1 (configuration not stated),i,i,i,i,i
N=c1c2c(-c3ccccc3)c(-c3ccccc3)n(Cc3ccco3)c2ncn1Cc1ccco1,i,i,i,-6.95*,-8.09*
O=C(Nc1cccc(F)c1)/C(=C\c1cccnc1)NC(=O)c1ccco1,i,i,i,i,i
COc1cccc(C2=NOC(C(=O)NCCCn3ccnc3)C2)c1 (configuration not stated),i,i,i,i,-6.55*
CCOc1ccc(N2CC(C(=O)NCc3ccc4c(c3)OCO4)CC2=O)cc1 (configuration not stated),i,i,i,i,i
Cc1ccc[n+](CC(=O)c2cc3ccccc3oc2=O)c1,i,i,i,-9.89*,i
Cc1cc(C)cc(-n2c(C)cc(/C=C3\C(=N)N4N=C(CC(C)C)SC4=NC3=O)c2C)c1,i,i,i,-7.84*,i
COc1ccc(N/C=C2\C(=O)CCc3c2oc2cc(Cl)c(O)c(Cl)c32)cc1,i,i,i,i,-4.99*
Cc1nn(-c2ccc(Cl)nn2)c(=O)c2ccccc12,i,i,13.9*,i,i
Cc1ccc(Cl)c(OCC(=O)Nc2cc(S(=O)(=O)N3CCOCC3)ccc2N2CCCC2)c1,i,i,i,i,i
NC(N)=NC(=O)c1nc(Cl)c(N2CCCCCC2)nc1N,·,57.4*,i,·,i
COc1ccc(CCN(Cc2cc3cc(C)cc(C)c3nc2Cl)C(=O)C2CC2)cc1,i,i,i,-7.15*,i
O=C(NC(=S)Nc1ccc2oc(=O)ccc2c1)c1cccc(Cl)c1,i,i,i,i,i
O=C1CCCc2nc(N3CCN(C(c4ccccc4)c4ccccc4)CC3)ncc21,i,i,i,-7.04*,i
CCOc1cc(/C=C2/NC(=O)N(CC(=O)Nc3cccc(C)c3)C2=O)ccc1OC,i,i,i,i,-7.06*
CN(CC(=O)Nc1ccccc1Br)C(=O)C(Cc1ccccc1)NC(=O)c1ccccc1 (configuration not stated),i,i,i,i,i
COc1cccc(NC(=O)CN(C)C(=O)CC2CC3CCC2C3)c1 (configuration not stated),i,i,i,i,i
COC(=O)c1cccc(Cn2c(Cl)c(/C=N/Nc3ccccc3C)sc2=O)c1,i,i,i,i,-8.09*
SMILES,RGS4 block,MrgX1 ag,MrgX1 allo act,RGS4 pot,MrgX1 antagonist
CCOC(=O)c1ccc(N=c2sc(C(=O)OC)cc(=O)n2CCCN2CCOCC2)cc1,i,i,i,i,i
CN(Cc1ccccc1F)C(=O)COc1ccc(C(=O)c2ccccc2)cc1,i,i,i,i,i
C=CCNC(=S)NNC(=O)c1ccc(OCCC)cc1,i,i,i,i,i
Cc1nnc(SCc2cccc([N+](=O)[O-])c2)s1,i,i,i,-7.08*,i
Cc1ccc(-n2c(CSc3nc(C)cc(C)n3)nnc2SCC(=O)NCc2ccco2)cc1,i,i,i,i,-6.63*
O=C1CCC(C(=O)Nc2ccccc2N2CCCC2)=NN1,i,i,i,i,i
O=C(CNC(=O)c1ccc2c(c1)OCO2)N/N=C/c1cc(Br)ccc1O,i,i,i,i,i
COC(=O)c1ccc(N2CCc3ccccc32)c([N+](=O)[O-])c1,i,i,7.7*,i,i
O=C(Nc1cnn(C23CC4CC(CC(C4)C2)C3)c1)c1cnn2c(C(F)(F)F)cc(-c3ccco3)nc12,i,i,i,-8.53*,i
O=C(c1ccccc1F)N1CCN(C(=O)C(c2ccccc2)c2ccccc2)CC1,i,i,i,i,i
O=C(CCN1C(=O)C2C3C=CC(C4CC34)C2C1=O)Oc1ccccc1 (configuration not stated),i,i,i,i,i
CCN1/C(=C/c2sc(-c3ccccc3C)c[n+]2C)Sc2ccccc21,i,·,·,-7.42*,·
CCOC(=O)C1(CCOc2ccccc2)CCN(Cc2ccc(OC)c(COC)c2)CC1,i,i,i,i,-4.68*
COc1ccc(NS(=O)(=O)c2c(C)cc(C)cc2C)cc1,i,i,i,i,i
CC(=O)Nc1ccc(S(=O)(=O)N2CCN(C(=O)c3ncoc3-c3ccccc3C)CC2)cc1,i,i,i,i,i
N#C/C(=C/c1ccc(N2CCCCC2)o1)c1cccc(F)c1,i,i,i,i,-6.37*
CCOP(=O)(OCC)c1nc(-c2ccc(Br)cc2)oc1N1CCCCC1,i,i,i,i,i
CC1CC(C)CN(C(=O)CN(C)S(=O)(=O)c2ccc3c(c2)c(=O)n(C)c(=O)n3C)C1 (configuration not stated),i,i,i,i,i
COc1cccc(C(=O)Nc2ccc(NC(=O)C3C4C=CC(C4)C3C(=O)O)cc2)c1 (configuration not stated),i,i,i,i,i
Cc1ccc(C)c(NC(=S)NCCSc2ccc(Cl)cc2)c1,i,i,i,i,i
COc1ccccc1NC(=O)NCCN1CCCCC1,i,i,i,i,i
CCOc1ccc(C(=O)Nc2ccc(NC(=O)c3cccs3)cc2)cc1[N+](=O)[O-],i,i,i,i,-7.26*
CCN1CCN(Cc2c(O)ccc3c2O/C(=C\c2ccc(C)cc2)C3=O)CC1,i,i,i,i,i
Nc1nc(-c2ccccc2)cs1,i,i,i,i,i
CCCN(C(=O)c1ccco1)c1nnc(-c2cccc(C)c2)s1,i,i,i,i,i
COC1=C/C(=C/c2c(N)n3nc(CC(=O)N4CCCCC4)sc3nc2=O)C=CC1=O,i,68.5*,i,i,i
